This is a sample that favours compounds with a hit; in the whole collection about 1.9% have one here.
M4 ag – CHRM4 agonism in calcium assay; P08173; CHO-K1 hM4/Gqi5, Fluo-8 calcium fluorescence; vehicle 0%, full acetylcholine response 100%; activation, % at 3 µM; 0.14% of 360,000 active; AID 624127;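 active = activation above the run mean over all test wells plus 3 SD, cut at about 32% in these data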;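 note: peak over basal fluorescence ratio per well then scaled between controls; 0% = DMSO wells and 100% = acetylcholine at EC100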
CHRM4 antagonist – CHRM4 antagonism in calcium assay. P08173. CHO-hM4 cells, ACh EC80, Fluo-8 calcium fluorescence. inhibition, % at 3 µM. 0.73% of 360,000 active. AID 624125;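 active = inhibition above its plate's cutoff, the mean inhibition of sample wells plus 3 SD, cut at about 27% in these data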;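 note: 0% = acetylcholine EC80 with DMSO and 100% = DMSO without agonist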
M5 antag – blocks acetylcholine activation of human M5 receptor; P08912; CHO-hM5 cells, Fluo-8 calcium fluorescence, ACh EC80; inhibition, % at 3 µM; 0.59% of 360,000 active; AID 624040;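 active = inhibition above a per-plate cutoff, the mean of that plate's test compounds plus 3 SD, cut at about 27% in these data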;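 note: 0% = acetylcholine EC80 with DMSO and 100% = DMSO without agonist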
Target sequence (P08912 whole entry, looked up): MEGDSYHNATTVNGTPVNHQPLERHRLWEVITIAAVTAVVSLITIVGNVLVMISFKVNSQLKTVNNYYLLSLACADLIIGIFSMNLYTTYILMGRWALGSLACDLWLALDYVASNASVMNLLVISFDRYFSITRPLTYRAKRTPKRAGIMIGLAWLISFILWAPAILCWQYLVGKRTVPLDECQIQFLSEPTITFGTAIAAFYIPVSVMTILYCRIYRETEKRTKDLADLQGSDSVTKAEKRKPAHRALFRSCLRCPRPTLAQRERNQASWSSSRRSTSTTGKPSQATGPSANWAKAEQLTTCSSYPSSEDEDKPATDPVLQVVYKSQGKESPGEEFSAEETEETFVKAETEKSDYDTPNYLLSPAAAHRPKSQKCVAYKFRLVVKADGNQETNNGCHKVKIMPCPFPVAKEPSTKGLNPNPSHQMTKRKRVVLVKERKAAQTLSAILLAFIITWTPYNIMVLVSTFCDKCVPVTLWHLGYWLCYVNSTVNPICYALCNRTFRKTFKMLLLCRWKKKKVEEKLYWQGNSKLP
CHRM5 PAM – positive allosteric modulators of human muscarinic M5 receptor. P08912. CHO-K1 hM5, Fluo-8 calcium, ACh EC20 PAM; 0% = ACh EC20, 100% = ACh EC100. activation, % at 3 µM. 0.3% of 360,000 active;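 active = activation above the run cutoff, the mean activation of all test compounds plus 3 SD, cut at about 18% in these data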
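system = human M5 receptor in CHO-K1 cells | reagent = EC20 acetylcholine as agonist stimulus | compound dosing = single-point, 3 µM nominal | incubation = Fluo-8 loading 80 min at 37 °C plus 30 min room temperature | detection = Fluo-8 calcium dye fluorescence, kinetic read | benchmarks = low control EC20 acetylcholine (0%), high control EC100 acetylcholine (100%)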
CHRM5 agonist – agonists of human muscarinic M5 receptor (CHRM5); P08912; activation, % at 3 µM; AID 624037; CHO-K1 hM5 cells, Fluo-8 calcium fluorescence; 0% DMSO wells, 100% maximal acetylcholine response; 0.19% of 360,000 active;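 active = activation above the run's mean over test compounds plus 3 SD, cut at about 23% in these data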;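 note: signal is peak over basal fluorescence ratio across the kinetic read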
CHRM4 PAM – positive allosteric modulators of human muscarinic M4 receptor. P08173. CHO-K1 hM4/Gqi5, Fluo-8 calcium fluorescence, ACh EC20; 0% = ACh EC20, 100% = maximal ACh. activation, % at 3 µM. 0.4% of 360,000 active;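 active = activation above its plate's cutoff, the mean activation of sample wells plus 3 SD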
* hit, by the source's call.

SMILES	M4 ag	CHRM4 antagonist	M5 antag	CHRM5 PAM	CHRM5 agonist	CHRM4 PAM
O=S(=O)(c1cccc2cnccc12)N1CCCNCC1	1.2	-2.1	4.1	-4.2	-1.2	-2.6
COc1ccc(CNC(=O)C(c2ccc(C)cc2)N(Cc2cccs2)C(=O)c2ccc3c(c2)OCCO3)cc1 (stereo not drawn)	24.2	31.7*	23.9	-22.6	3.8	-11.7
Cc1oc(-c2ccc(Cl)cc2)nc1CS(=O)CC(=O)NCc1cccs1 (stereo not drawn)	1.9	-7.6	-3.9	0.0	-1.9	3.7
Cc1ccc(S(=O)(=O)CCSc2ccc(C(F)(F)F)cn2)cc1	0.3	10.2	-1.3	-1.7	1.5	-6.2
CCN(CC)CCCN(C(=O)c1ccc(F)cc1)c1nc(-c2ccc(OC)cc2)cs1	16.1	45.7*	3.8	1.4	-14.1	58.6*
CC(O)CN(CC(C)O)c1ccc2c(c1)Cc1cc([N+](=O)[O-])ccc1-2 (stereo not drawn)	90.2*	34.5*	72.8*	-36.6	527.0*	-14.0
Cc1cc(C)nc(NS(=O)(=O)c2ccc(NC(=O)C3CC3)cc2)n1	0.5	-12.8	6.9	0.2	-1.1	3.3
CN1CCN(S(=O)(=O)c2ccc(N3CCN(S(=O)(=O)/C=C/c4ccccc4)CC3)nc2)CC1	1.7	30.2*	-6.0	-15.8	-11.9	-13.6
CCN(CC)CCN1C(=O)C(=O)/C(=C(/O)c2c(C)[nH]c(C(=O)OC)c2C)C1c1ccccc1 (stereo not drawn)	0.9	1.3	4.1	2.5	-2.0	29.5*
COc1ccccc1-n1c(C)nc2cc(C(=O)O)ccc21	1.2	19.2	4.9	18.8*	1.4	13.5
O=C(Nc1ncc(Cc2ccc(SC(F)F)cc2)s1)c1ccc(OC(F)F)cc1	3.4	7.1	15.1	-2.7	2.0	20.8*
Cc1ccc2c(c1)NC(=O)C(CC(=O)Nc1ccc(CN3CCC(C)CC3)cc1)O2 (stereo not drawn)	0.8	98.7*	71.1*	-23.6	-5.0	-16.8
CCC1(CC)NC(=O)N(CC(=O)N2CCc3ccccc32)C1=O	0.4	-19.6	1.9	20.4*	-2.6	18.7*
Cc1ccccc1C(=O)N1CCC(C(=O)OCC(=O)Nc2cccc([N+](=O)[O-])c2C)CC1	7.2	-16.3	3.5	-3.6	3.5	8.8
CC(=O)Nc1ccc(S(=O)(=O)Nc2nc(C)nc3sc(C)c(C)c23)cc1	-0.9	-12.5	-19.5	9.9	-1.7	21.3*
CCCN1C(=O)/C(=C/c2c(N3CCNC(=O)C3CC(=O)OCC)nc3c(C)cccn3c2=O)SC1=S (stereo not drawn)	12.1	13.0	22.4	-23.8	25.5*	-10.4
COc1cccc(-c2nc(CS(=O)(=O)CC(=O)NCCCN3CC(C)CC(C)C3)c(C)o2)c1 (stereo not drawn)	0.6	-2.3	-1.4	1.4	-10.2	-8.8
O=C(CCNC(=O)c1ccco1)NNC(=O)c1ccc(Br)cc1	0.7	-7.1	-4.1	4.7	-4.0	23.1*
Cc1ccc(C(=O)c2ncc[nH]2)cc1	1.7	-5.3	-0.6	10.7	-0.1	9.3
Cc1cccc(N2CCN(C(=O)CCC(=O)N3CC(C)Oc4ccc(C)cc43)CC2C)c1 (stereo not drawn)	11.9	100.5*	2.8	-7.8	1.5	-18.7
CC(=O)Nc1cccc(NC(=O)C2CCCN2C(=O)Nc2cccc(C)c2)c1 (stereo not drawn)	2.6	9.8	2.1	2.5	0.6	3.1
CCC(C)[C@H](NC(=O)[C@H](Cc1ccccc1)n1c(=O)[nH]c2ccccc2c1=O)C(=O)N1CCC[C@@H]1C(=O)O (stereo partly drawn)	1.5	-16.5	5.3	-3.9	-0.6	0.7
S=C(Nc1cccc(Cl)c1Cl)NC1CCN(Cc2ccccc2)CC1	9.3	8.6	-2.3	5.4	-1.1	-0.1
COc1ccc(-c2csc(NC(=O)Cc3ccccc3F)n2)cc1OC	8.5	44.9*	26.5	-13.7	-2.4	-21.1
COc1ccc(NC(=O)CN(C)C(=O)c2ccc(C)c(S(=O)(=O)N3CCCCC3)c2)cc1	1.8	-2.2	1.3	-2.2	-0.8	0.6
SMILES	M4 ag	CHRM4 antagonist	M5 antag	CHRM5 PAM	CHRM5 agonist	CHRM4 PAM
CC12CCC(C(=O)NCc3ccccc3Cl)(C(Br)C1=O)C2(C)C (stereo not drawn)	0.0	2.7	0.6	-3.1	-1.6	3.0
CC(C)C[C@H]1CNC(=S)N1CC1CCN(CC2CCC(C(C)(C)C)CC2)CC1 (stereo partly drawn)	4.4	50.5*	35.3*	-19.7	-3.2	-16.8
Cc1ccccc1NC(=O)c1cccc(S(C)(=O)=O)c1	1.6	-1.6	-6.5	-0.2	-0.4	1.8
C=CCSc1nsc(NC(=O)Nc2ccc(F)cc2)n1	11.4	13.6	32.9*	-21.3	3.2	-8.6
CC(C)(C)NC(=O)C(C1CC1)n1c(-c2ccccc2)nc2ccccc21 (stereo not drawn)	2.5	-0.2	-9.3	7.0	-0.5	23.6*
CCCc1cc(=O)n2[nH]c(NC(=O)c3ccco3)nc2n1	0.2	-24.1	0.4	3.5	-0.3	14.5*
Cc1cc(=O)n2nc(N3CCCC(C(=O)NCCCN4CCc5ccccc5C4)C3)sc2n1 (stereo not drawn)	-2.2	28.1*	12.5	-8.4	-7.5	-10.9
COc1cccc(NC(=O)CSCC(=O)O)c1	0.1	4.7	2.9	-2.9	1.2	32.7*
O=C1CCCN1c1ccc(S(=O)(=O)Nc2cccnc2)cc1	1.3	3.0	-9.0	1.0	-8.4	5.9
O=C(c1ccco1)N1CCCSC1=Nc1ccccc1	0.7	-5.9	0.7	-0.8	-5.7	1.2
N=C1S/C(=C\c2ccc(O)cc2)C(=O)N1c1ccc(F)cc1	1.0	-2.8	-3.5	7.3	1.4	1.2
CC(C)N1CSC(=S)N(Cc2ccccc2)C1	0.8	-5.4	-16.1	18.2*	4.8	11.0
COC(=O)c1ccc(CN2CCN(C3CCCC3)C(CCO)C2)cc1 (stereo not drawn)	1.4	76.7*	-2.3	-7.9	-10.0	-21.2
CC1CCN(Cc2ccc(NC(=O)C3CCN(c4nnc(-n5cccc5)s4)CC3)cc2)CC1	4.6	33.3*	-4.4	-5.3	-5.1	-16.1
O=C1CCC(=O)N1c1ccc(NC2CCN(Cc3ccccc3)CC2)c([N+](=O)[O-])c1	-0.2	8.2	5.0	-1.4	-19.3	-24.2
CCOC(=O)c1ccc(Oc2c(C)oc3c(CN4CCN(C)CC4)c(O)ccc3c2=O)cc1	0.1	32.8*	-1.1	-11.6	-6.7	-20.5
CCOC(=O)C(Cc1ccnc2ccccc12)=NO	6.5	1.9	19.4	-4.8	-3.5	-1.2
CC12CC(NC(=O)N1c1cccc(C(=O)Nc3ncn[nH]3)c1)c1ccccc1O2 (stereo not drawn)	1.5	7.0	-0.3	6.7	-5.6	1.2
Cc1ccc([C@@H]2[C@@H]3C(=O)N(C)C(=O)[C@@H]3[C@]3(C)C(=O)N(Cc4ccccc4)CC(=O)N23)o1	1.7	0.3	-5.0	21.8*	4.3	8.8
CCC(C)(C)n1nnnc1C(c1ccc(Cl)cc1)N1CCN(C)CC1 (stereo not drawn)	1.0	1.4	-12.7	-2.0	-5.2	20.5*
Cc1ccc(-n2c(SCC(=O)Nc3ccc(Cl)cc3)nc(O)cc2=O)cc1	0.3	-4.2	31.5*	-5.7	-8.6	2.2

Compound activity from PubChem BioAssay.
